Source: ChEMBL document CHEMBL1138354, “2-(2'-((dimethylamino)methyl)-4'-(fluoroalkoxy)-phenylthio)benzenamine derivatives as serotonin transporter imaging agents” (J Med Chem, 2007)

What was measured:
[1] = test system: Nucleic Acid; test: Ratio of drug level in hypothalamus to cerebellum in rat after 120 mins; format: ADME, tissue-based; settings: in vivo, 2 h
Method in brief: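 Rats, 3 per group, given ¹⁸F tracer (10–100 μCi, 0.2 ml sterile water with 1 mg/mL BSA) into the femoral vein under isoflurane. Brain regions, including hypothalamus, striatum and cerebellum, dissected, weighed and counted. % dose/g calculated against a 1% diluted aliquot of the dose. Region/cerebellum ratio is region %dose/g divided by cerebellum %dose/g. SD of the ratio propagated from both means and SDs.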

[2] = test system: Lung; test: Biodistribution in iv dosed rat lung after 360 mins; format: ADME, organism-based; settings: in vivo, 6 h
Method in brief: (§1)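 [18F]-labeled tracer was given to rats under isoflurane anesthesia: 0.2 ml sterile water with 1 mg/mL BSA and 10–100 μCi, into the femoral vein. Three rats per group. Animals were killed by cervical dislocation under anesthesia at the stated time. Organs were removed, weighed and counted. Uptake was calculated as percent dose against a 1% aliquot of the injected dose counted alongside.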

[3] = test system: Liver; test: Biodistribution in iv dosed rat liver after 360 mins; format: ADME, organism-based; settings: in vivo, 6 h; method in brief: as §1
[4] = test system: Kidney; test: Biodistribution in iv dosed rat kidney after 360 mins; format: ADME, organism-based; settings: in vivo, 6 h; method in brief: as §1
[5] = test system: Muscle tissue; test: Biodistribution in iv dosed rat muscle after 360 mins; format: ADME, organism-based; settings: in vivo, 6 h; method in brief: as §1
[6] = test system: Bone; test: Biodistribution in iv dosed rat bone after 360 mins; format: ADME, organism-based, Bone element; settings: in vivo, 6 h; method in brief: as §1
[7] = test system: Brain; test: Biodistribution in iv dosed rat brain after 30 mins; format: ADME, organism-based; settings: in vivo, 0.5 h; method in brief: as §1
[8] = test system: Brain; test: Biodistribution in iv dosed rat brain after 120 mins; format: ADME, organism-based; settings: in vivo, 2 h; method in brief: as §1
[9] = test system: Zone of skin; test: Biodistribution in iv dosed rat skin after 240 mins; format: ADME, organism-based; settings: in vivo, 4 h
[10] = test system: Blood; test: Biodistribution in iv dosed rat blood after 120 mins; format: ADME, organism-based; settings: in vivo, 2 h; method in brief: as §1
[11] = test system: Blood; test: Biodistribution in iv dosed rat blood after 240 mins; format: ADME, organism-based; settings: in vivo, 4 h; method in brief: as §1
[12] = test system: Heart; test: Biodistribution in iv dosed rat heart after 30 mins; format: ADME, organism-based; settings: in vivo, 0.5 h; method in brief: as §1
[13] = test system: Heart; test: Biodistribution in iv dosed rat heart after 60 mins; format: ADME, organism-based; settings: in vivo, 1 h; method in brief: as §1
[14] = test system: Liver; test: Biodistribution in iv dosed rat liver after 2 mins; format: ADME, organism-based; settings: in vivo; method in brief: as §1
[15] = test system: Liver; test: Biodistribution in iv dosed rat liver after 60 mins; format: ADME, organism-based; settings: in vivo, 1 h; method in brief: as §1
[16] = test system: Liver; test: Biodistribution in iv dosed rat liver after 120 mins; format: ADME, organism-based; settings: in vivo, 2 h; method in brief: as §1
[17] = test system: Spleen; test: Biodistribution in iv dosed rat spleen after 120 mins; format: ADME, organism-based; settings: in vivo, 2 h
Method in brief: (§2)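 Rats, 3 per group, under isoflurane. ¹⁸F tracer (10–100 μCi) in 0.2 ml sterile water with 1 mg/mL BSA injected into the femoral vein. Killed by cervical dislocation under anesthesia at the stated time. Organs removed, weighed and counted. % dose/organ calculated against counts of a 1% diluted aliquot of the injected dose.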

[18] = test system: Muscle tissue; test: Biodistribution in iv dosed rat muscle after 2 mins; format: ADME, organism-based; settings: in vivo; method in brief: as §1
[19] = test system: Muscle tissue; test: Biodistribution in iv dosed rat muscle after 30 mins; format: ADME, organism-based; settings: in vivo, 0.5 h; method in brief: as §1
[20] = test system: Striatum; test: Biodistribution in iv dosed rat striatum assessed as radioactivity after 60 mins; format: ADME, organism-based; settings: in vivo, 1 h
[21] = test system: Striatum; test: Biodistribution in iv dosed rat striatum assessed as radioactivity after 120 mins; format: ADME, organism-based; settings: in vivo, 2 h
[22] = test system: Nucleic Acid; test: Ratio of drug level in hypothalamus to cerebellum in rat assessed as radioactivity after 60 mins; format: ADME, tissue-based; settings: in vivo, 1 h
[23] = test system: Nucleic Acid; test: Ratio of drug level in cortex to cerebellum in rat assessed as radioactivity after 240 mins; format: ADME, tissue-based; settings: in vivo, 4 h
[24] = test system: Zone of skin; test: Biodistribution in iv dosed rat skin after 360 mins; format: ADME, organism-based; settings: in vivo, 6 h
[25] = test system: Blood; test: Biodistribution in iv dosed rat blood after 360 mins; format: ADME, organism-based; settings: in vivo, 6 h; method in brief: as §1
[26] = test system: Heart; test: Biodistribution in iv dosed rat heart after 360 mins; format: ADME, organism-based; settings: in vivo, 6 h; method in brief: as §1
[27] = test system: Spleen; test: Biodistribution in iv dosed rat spleen after 360 mins; format: ADME, organism-based; settings: in vivo, 6 h
[28] = test system: Brain; test: Biodistribution in iv dosed rat brain after 360 mins; format: ADME, organism-based; settings: in vivo, 6 h; method in brief: as §1
[29] = test system: Nucleic Acid; test: Ratio of drug level in hypothalamus to cerebellum in rat after 360 mins; format: ADME, tissue-based; settings: in vivo, 6 h
[30] = test system: Nucleic Acid; test: Ratio of drug level in hippocampus to cerebellum in rat after 360 mins; format: ADME, tissue-based; settings: in vivo, 6 h
[31] = test system: Nucleic Acid; test: Ratio of drug level in cortex to cerebellum in rat after 360 mins; format: ADME, tissue-based; settings: in vivo, 6 h
[32] = test system: Nucleic Acid; test: Ratio of drug level in striatum to cerebellum in rat after 360 mins; format: ADME, tissue-based; settings: in vivo, 6 h
[33] = test system: Pancreas; test: Biodistribution in iv dosed rat pancreas after 2 mins; format: ADME, organism-based; settings: in vivo
[34] = test system: Pancreas; test: Biodistribution in iv dosed rat pancreas after 30 mins; format: ADME, organism-based; settings: in vivo, 0.5 h; method in brief: as §2
[35] = test system: Pancreas; test: Biodistribution in iv dosed rat pancreas after 60 mins; format: ADME, organism-based; settings: in vivo, 1 h
[36] = test system: Pancreas; test: Biodistribution in iv dosed rat pancreas after 120 mins; format: ADME, organism-based; settings: in vivo, 2 h; method in brief: as §1
[37] = test system: Pancreas; test: Biodistribution in iv dosed rat pancreas after 240 mins; format: ADME, organism-based; settings: in vivo, 4 h

Row | SMILES | Ratio [1] | Drug uptake [7] [%ID] | Drug uptake [8] [%ID] | Drug uptake [9] [%ID] | Drug uptake [10] [%ID] | Drug uptake [11] [%ID] | Drug uptake [12] [%ID] | Drug uptake [13] [%ID] | Drug uptake [14] [%ID] | Drug uptake [15] [%ID] | Drug uptake [16] [%ID] | Drug uptake [17] [%ID] | Drug uptake [18] [%ID] | Drug uptake [19] [%ID] | Drug uptake [20] [% ID/g] | Drug uptake [21] [% ID/g] | Ratio [22] | Ratio [23] | further results
1 | CN(C)Cc1cc(OCC[18F])ccc1Sc1ccc(Br)cc1N | 3.7 | 1.88 | 2.16 | 6.79 | 6.19 | 5.21 | 0.23 | 0.21 | 11.1 | 3.45 | 2.85 | 0.54 | 18.2 | 15.9 | 1.27 | 1.37 | 2.97 | 3.21 | Drug uptake [2]: 1.89 %ID; Drug uptake [3]: 1.86 %ID; Drug uptake [4]: 1.13 %ID; Drug uptake [5]: 8.98 %ID; Drug uptake [6]: 15.3 %ID; Drug uptake [24]: 6.52 %ID; Drug uptake [25]: 4.75 %ID; Drug uptake [26]: 0.13 %ID; Drug uptake [27]: 0.29 %ID; Drug uptake [28]: 1.36 %ID; Ratio [29]: 4.32; Ratio [30]: 3.08; Ratio [31]: 3.2; Ratio [32]: 3.8
2 | CN(C)Cc1cc(OCC[18F])ccc1Sc1ccccc1N | 7.83 | 1.85 | 0.63 | 3.77 | 4.06 | 1.74 | 0.17 | 0.12 | 9.9 | 3.74 | 7.68 | 0.26 | 16.55 | 9.46 | 0.7 | 0.36 | 5.52 | 2.44 | Drug uptake [33]: 0.92 %ID; Drug uptake [34]: 0.24 %ID; Drug uptake [35]: 0.19 %ID; Drug uptake [36]: 0.08 %ID; Drug uptake [37]: 0.04 %ID
